Data from ChEMBL document CHEMBL4049460, “Trisubstituted Imidazoles with a Rigidized Hinge Binding Motif Act As Single Digit nM Inhibitors of Clinically Relevant EGFR L858R/T790M and L858R/T790M/C797S Mutants: An Example of Target Hopping” (J Med Chem, 2017).
Values after ≈ are worked out from the molar mass of the structure shown.

System: not listed separately
Assay: Solubility of the compound at pH 7.5 by UV-HPLC analysis
Type: physicochemical
Settings: buffer; call rule not given here
Method in brief: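 Solubility measured in the kinase assay buffer (pH 7.5); concentration determined by HPLC with UV detection.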

Q: Which solubility does the source give for OCCCCc1nc(-c2ccc(F)cc2)c(-c2ccnc3[nH]c(-c4ccccc4)cc23)[nH]1 here?
A: Insoluble

Same assay, conditions: buffer, read-out: solubility

Q: Which solubility does the source give for OCCc1nc(-c2ccc(F)cc2)c(-c2ccnc3[nH]c(-c4ccccc4)cc23)[nH]1 here?
A: 7 µg/mL (≈ 17.6 µM)

System: Epidermal growth factor receptor (Homo sapiens), P00533 [L858R,T790M,C797S]
Assay: Potency index, ratio of osimertinib IC50 to compound IC50 for recombinant human N-terminally GST-tagged EGFR L858R/T790M/C797S triple mutant expressed in baculovirus in Sf9 insect cells
Settings: not given

Q: With OCCc1nc(-c2ccc(F)cc2)c(-c2ccnc3[nH]c(-c4ccccc4)cc23)[nH]1 as the compound, how does the Ratio IC50 read?
A: 35

Species: Homo sapiens
Assay: Selectivity ratio of IC50 for EGFR L858R/T790M double mutant (unknown origin) to IC50 for wild-type EGFR (unknown origin)
Settings: not given

Q: Which Ratio IC50 does the source give for OCCCc1nc(-c2ccc(F)cc2)c(-c2ccnc3[nH]ccc23)[nH]1 here?
A: > 130

Target: Epidermal growth factor receptor (Homo sapiens, UniProt P00533, T790M/L858R)
Assay: (§1) Inhibition of recombinant human GST-tagged EGFR L858R/T790M double mutant cytoplasmic domain expressed in baculovirus expression system preincubated for 20 mins followed by addition of [33P]-ATP measured after 2 hrs by filter-binding method
Settings: not given

Q: For C=CC(=O)Nc1cccc(-c2c[nH]c3nccc(-c4[nH]c(CCCO)nc4C4CC4)c23)c1, which IC50 is on record?
A: Not Active

Q: Which IC50 does the source give for CCC(=O)Nc1cccc(-c2c[nH]c3nccc(-c4[nH]c(CCCO)nc4C4CC4)c23)c1 here?
A: Not Active

Q: For C=CC(=O)NCc1cccc(-c2cc3cccnc3[nH]2)c1, which IC50 is on record?
A: Not Active

Q: For Fc1ccc(-c2nc(-c3ccccc3)[nH]c2-c2ccnc3[nH]ccc23)cc1, which IC50 is on record?
A: Not Active

Q: With CCC(=O)Nc1cccc(-c2c[nH]c3nccc(-c4[nH]c(-c5ccccc5)nc4-c4ccc(F)cc4)c23)c1 as the compound, how does the IC50 read?
A: Not Active

Target: Epidermal growth factor receptor (Homo sapiens, UniProt P00533, L858R/T790M)
Assay: as §1
Settings: not given

Q: Which IC50 does the source give for C=CC(=O)NCc1cccc(-c2nc(-c3ccc(F)cc3)c(-c3ccnc4[nH]c(-c5ccccc5)cc34)[nH]2)c1 here?
A: 263 nM

Q: For OCCCCc1nc(-c2ccc(F)cc2)c(-c2ccnc3[nH]c(-c4ccccc4)cc23)[nH]1, which IC50 is on record?
A: 8.39 nM

Q: For Oc1ccc(-c2nc(-c3ccnc4[nH]c(-c5ccccc5)cc34)c(-c3ccc(F)cc3)[nH]2)cc1, which IC50 is on record?
A: 916 nM

Q: With CCC(=O)Nc1cccc(-c2c[nH]c3nccc(-c4[nH]c(CCCO)nc4-c4ccc(F)cc4)c23)c1 as the compound, how does the IC50 read?
A: 5900 nM

Q: For C=CC(=O)NCc1cccc(-c2cc3c(-c4[nH]c(-c5ccccc5)nc4-c4ccc(F)cc4)ccnc3[nH]2)c1, which IC50 is on record?
A: 683 nM

Q: Which IC50 does the source give for OCCCc1nc(-c2ccc(F)cc2)c(-c2ccnc3[nH]ccc23)[nH]1 here?
A: 893 nM

Q: For OCCc1nc(-c2ccc(F)cc2)c(-c2ccnc3[nH]c(-c4ccccc4)cc23)[nH]1, which IC50 is on record?
A: 12.5 nM

Target: Epidermal growth factor receptor (Homo sapiens, UniProt P00533, L858R)
Assay: Inhibition of recombinant human GST-tagged EGFR L858R mutant cytoplasmic domain expressed in baculovirus expression system preincubated for 20 mins followed by addition of [33P]-ATP measured after 2 hrs by filter-binding method
Settings: not given

Q: Which IC50 does the source give for CCC(=O)Nc1cccc(-c2c[nH]c3nccc(-c4[nH]c(CCCO)nc4C4CC4)c23)c1 here?
A: Not Active

Q: Which IC50 does the source give for C=CC(=O)NCc1cccc(-c2cc3cccnc3[nH]2)c1 here?
A: Not Active

Q: Which IC50 does the source give for CCC(=O)Nc1cccc(-c2c[nH]c3nccc(-c4[nH]c(-c5ccccc5)nc4-c4ccc(F)cc4)c23)c1 here?
A: Not Active

Same assay, conditions: read-out: IC50

Q: With C=CC(=O)Nc1cccc(-c2c[nH]c3nccc(-c4[nH]c(CCCO)nc4C4CC4)c23)c1 as the compound, how does the IC50 read?
A: 258 nM

Q: For C=CC(=O)NCc1cccc(-c2nc(-c3ccc(F)cc3)c(-c3ccnc4[nH]c(-c5ccccc5)cc34)[nH]2)c1, which IC50 is on record?
A: 13 nM

Q: With OCCCCc1nc(-c2ccc(F)cc2)c(-c2ccnc3[nH]c(-c4ccccc4)cc23)[nH]1 as the compound, how does the IC50 read?
A: < 0.3 nM

Q: Which IC50 does the source give for Oc1ccc(-c2nc(-c3ccnc4[nH]c(-c5ccccc5)cc34)c(-c3ccc(F)cc3)[nH]2)cc1 here?
A: 24.1 nM

Q: For CCC(=O)Nc1cccc(-c2c[nH]c3nccc(-c4[nH]c(CCCO)nc4-c4ccc(F)cc4)c23)c1, which IC50 is on record?
A: 279 nM

Q: With C=CC(=O)NCc1cccc(-c2cc3c(-c4[nH]c(-c5ccccc5)nc4-c4ccc(F)cc4)ccnc3[nH]2)c1 as the compound, how does the IC50 read?
A: 34.2 nM

Q: With OCCCc1nc(-c2ccc(F)cc2)c(-c2ccnc3[nH]ccc23)[nH]1 as the compound, how does the IC50 read?
A: 24.4 nM

Q: With OCCc1nc(-c2ccc(F)cc2)c(-c2ccnc3[nH]c(-c4ccccc4)cc23)[nH]1 as the compound, how does the IC50 read?
A: < 0.3 nM

Q: Which IC50 does the source give for Fc1ccc(-c2nc(-c3ccccc3)[nH]c2-c2ccnc3[nH]ccc23)cc1 here?
A: 631 nM

Target: Epidermal growth factor receptor (Homo sapiens, UniProt P00533, T790M/C797S/L858R)
Assay: (§2) Inhibition of recombinant human N-terminally GST-tagged EGFR L858R/T790M/C797S triple mutant expressed in baculovirus in Sf9 insect cells preincubated for 20 mins followed by addition of [33P]-ATP measured after 2 hrs by filter-binding method
Settings: not given

Q: Which IC50 does the source give for C=CC(=O)Nc1cccc(-c2c[nH]c3nccc(-c4[nH]c(CCCO)nc4C4CC4)c23)c1 here?
A: Not Active

Q: Which IC50 does the source give for CCC(=O)Nc1cccc(-c2c[nH]c3nccc(-c4[nH]c(CCCO)nc4C4CC4)c23)c1 here?
A: Not Active

Q: With C=CC(=O)NCc1cccc(-c2cc3cccnc3[nH]2)c1 as the compound, how does the IC50 read?
A: Not Active

Q: For Fc1ccc(-c2nc(-c3ccccc3)[nH]c2-c2ccnc3[nH]ccc23)cc1, which IC50 is on record?
A: Not Active

Q: Which IC50 does the source give for CCC(=O)Nc1cccc(-c2c[nH]c3nccc(-c4[nH]c(-c5ccccc5)nc4-c4ccc(F)cc4)c23)c1 here?
A: Not Active

Target: Epidermal growth factor receptor (Homo sapiens, UniProt P00533, C797S/L858R/T790M)
Assay: as §2
Settings: not given

Q: Which IC50 does the source give for OCCCCc1nc(-c2ccc(F)cc2)c(-c2ccnc3[nH]c(-c4ccccc4)cc23)[nH]1 here?
A: 8.4 nM

Q: For OCCCc1nc(-c2ccc(F)cc2)c(-c2ccnc3[nH]ccc23)[nH]1, which IC50 is on record?
A: 943 nM

Q: Which IC50 does the source give for OCCc1nc(-c2ccc(F)cc2)c(-c2ccnc3[nH]c(-c4ccccc4)cc23)[nH]1 here?
A: 7.64 nM

Target: Mitogen-activated protein kinase 14 (Homo sapiens, UniProt Q16539)
Assay: Inhibition of p38alpha MAPK (unknown origin) assessed as decrease in ATF2 phosphorylation at Thr69/71 at 1 uM after 1 hr by ELISA
Settings: not given

Sequence of Mitogen-activated protein kinase 14 (Q16539 whole entry): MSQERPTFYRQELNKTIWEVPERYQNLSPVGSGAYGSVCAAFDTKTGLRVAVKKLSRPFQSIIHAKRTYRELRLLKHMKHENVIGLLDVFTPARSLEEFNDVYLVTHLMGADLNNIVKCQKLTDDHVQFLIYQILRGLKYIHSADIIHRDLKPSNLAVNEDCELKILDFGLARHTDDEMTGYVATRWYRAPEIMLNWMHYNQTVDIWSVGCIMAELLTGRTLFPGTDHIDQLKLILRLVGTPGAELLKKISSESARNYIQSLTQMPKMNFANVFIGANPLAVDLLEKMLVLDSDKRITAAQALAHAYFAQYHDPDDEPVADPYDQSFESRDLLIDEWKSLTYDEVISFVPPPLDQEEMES

Q: For OCCCCc1nc(-c2ccc(F)cc2)c(-c2ccnc3[nH]c(-c4ccccc4)cc23)[nH]1, which IC50 is on record?
A: 2 nM

Q: Which IC50 does the source give for OCCCc1nc(-c2ccc(F)cc2)c(-c2ccnc3[nH]ccc23)[nH]1 here?
A: 12 nM

Q: For OCCc1nc(-c2ccc(F)cc2)c(-c2ccnc3[nH]c(-c4ccccc4)cc23)[nH]1, which IC50 is on record?
A: 4 nM

Target: Epidermal growth factor receptor (Homo sapiens, UniProt P00533)
Assay: Inhibition of recombinant human GST-tagged wild type EGFR ( 668 to 1210 residues) cytoplasmic domain expressed in baculovirus expression system preincubated for 20 mins followed by addition of [33P]-ATP measured after 2 hrs by filter-binding method
Settings: not given

Q: Which IC50 does the source give for CCC(=O)Nc1cccc(-c2c[nH]c3nccc(-c4[nH]c(CCCO)nc4C4CC4)c23)c1 here?
A: Not Active

Q: For C=CC(=O)NCc1cccc(-c2cc3cccnc3[nH]2)c1, which IC50 is on record?
A: Not Active

Q: Which IC50 does the source give for CCC(=O)Nc1cccc(-c2c[nH]c3nccc(-c4[nH]c(-c5ccccc5)nc4-c4ccc(F)cc4)c23)c1 here?
A: Not Active

Same assay, conditions: read-out: IC50

Q: Which IC50 does the source give for C=CC(=O)Nc1cccc(-c2c[nH]c3nccc(-c4[nH]c(CCCO)nc4C4CC4)c23)c1 here?
A: 673 nM

Q: With C=CC(=O)NCc1cccc(-c2nc(-c3ccc(F)cc3)c(-c3ccnc4[nH]c(-c5ccccc5)cc34)[nH]2)c1 as the compound, how does the IC50 read?
A: 17.6 nM

Q: With OCCCCc1nc(-c2ccc(F)cc2)c(-c2ccnc3[nH]c(-c4ccccc4)cc23)[nH]1 as the compound, how does the IC50 read?
A: < 0.3 nM

Q: With Oc1ccc(-c2nc(-c3ccnc4[nH]c(-c5ccccc5)cc34)c(-c3ccc(F)cc3)[nH]2)cc1 as the compound, how does the IC50 read?
A: 49.2 nM

Q: With CCC(=O)Nc1cccc(-c2c[nH]c3nccc(-c4[nH]c(CCCO)nc4-c4ccc(F)cc4)c23)c1 as the compound, how does the IC50 read?
A: 673 nM

Q: For C=CC(=O)NCc1cccc(-c2cc3c(-c4[nH]c(-c5ccccc5)nc4-c4ccc(F)cc4)ccnc3[nH]2)c1, which IC50 is on record?
A: 33.2 nM

Q: With OCCCc1nc(-c2ccc(F)cc2)c(-c2ccnc3[nH]ccc23)[nH]1 as the compound, how does the IC50 read?
A: 44 nM

Q: Which IC50 does the source give for OCCc1nc(-c2ccc(F)cc2)c(-c2ccnc3[nH]c(-c4ccccc4)cc23)[nH]1 here?
A: < 0.3 nM

Q: For Fc1ccc(-c2nc(-c3ccccc3)[nH]c2-c2ccnc3[nH]ccc23)cc1, which IC50 is on record?
A: 712 nM
